Data: article PMC10915268 (Parasites, Hosts and Diseases, 2024)

Key:
[1] = tested on: P. falciparum K1 (CQ-resistant strain); assay: In vitro antimalarial activity, P. falciparum K1; assay type: cell-based, Plasmodium falciparum; details: for K1 Relative SI: selective index (CC50/IC50), relative to SKM13-2HCl = 1
[2] = tested on: P. berghei NK65; assay: 4-day suppressive test in P. berghei NK65-infected ICR mice; assay type: in vivo, Plasmodium berghei (ICR mice)
Outline: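 6-week-old ICR-1 mice were inoculated on day 0 with 107 blood-stage P. berghei NK65. The test compound was given i.v. at 10, 20 or 30 mg/kg once daily for 4 days. Body weight, survival and blood parasites were recorded daily for 2 weeks. At 8 dpi mice were euthanized and livers and spleens harvested.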

[3] = tested on: P. falciparum 3D7 (CQ-sensitive strain); assay: In vitro antimalarial activity, P. falciparum 3D7; assay type: cell-based, Plasmodium falciparum; details: for 3D7 Relative SI: selective index (CC50/IC50), relative to SKM13-2HCl = 1
[4] = In vivo PK assessment in mice; design: species or system ICR mice; details: oral, 5 mg/kg single dose
Outline: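 Healthy female 7-week-old ICR mice (about 30 g), kept under specific pathogen-free conditions, three per group. Each got a single oral dose of test compound at 5 mg/kg. Blood was drawn at various times and plasma stored at −80°C. Levels were measured by LC–MS/MS with calibration and QC standards. Kinetic parameters came from regression of plasma concentration versus time.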

[5] = tested on: Vero cells; assay: Cytotoxicity test using the MTT assay; assay type: cell-based; details: read-out: Vero CC50, 2-day compound exposure
Outline: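 Vero cells were seeded at 104 per well in DMEM with 10% FBS. 12 h later, serial concentrations of test compound were added for 2 days at 37°C, 5% CO2. MTT was then added for 2 h and absorbance read at 490 nm. CC50 was derived from percentage growth inhibition. Run in triplicate, mean±SD.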

[6] = Solubility in deionized water; assay type: physicochemical; details: saturated aqueous solution, HPLC UV 342 nm
Outline: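 Saturated solutions of the test compound salt were made in deionized water and measured by UHPLC with UV detection at 342 nm. 1% TFA in water was added to the solvent to keep the salt form. Standards at 5 concentrations gave a linear regression, from which solubility was calculated.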

[7] = Turbidity of 1 mM drug in cell culture media; assay type: physicochemical; details: 1 mM dissolved in cell culture media (DMEM)
[8] = 10 mg/kg i.v. once daily for 4 days
[9] = 20 mg/kg, organs collected 8 dpi

Structure (SMILES) | K1 Relative SI [1] | parasitemia [2, 8] | 3D7 Relative SI [3] | Tmax_h, time to peak concentration [4] [min] | elimination half-life (t1/2) ([4]; comparison of both drugs) | Cmax/AUC higher than that of SAM13-2HCl ([4]; versus SAM13-2HCl) [fold] | IC50 ([1]; read-out: K1 IC50, P. falciparum K1, synchronized parasites) [nM] | body weight ([2]; 10 mg/kg i.v. once daily for 4 days, infected mice) | parasitemia ([2]; 20 mg/kg i.v. once daily for 4 days) | liver pigmentation [2, 9] | spleen size [2, 9] | parasitemia ([2]; 30 mg/kg i.v. once daily for 4 days) | curative effect (survival) ([2]; 30 mg/kg once daily, 6 dpi) | CC50 [5] [nM] | IC50 ([3]; read-out: 3D7 IC50, P. falciparum 3D7, synchronized parasites) [nM] | solubility in deionized water [6] [mg/mL] | turbidity [7]
CCN(CC)CCCC(C)Nc1ccnc2cc(Cl)ccc12 (centres unmarked) [CQ, Chloroquine] | 3.5 | significantly reduced parasite density | 6.0 |  |  |  |  |  |  |  |  |  |  |  |  |  | 
CN(C)CCNC(=O)/C=C/[C@H](Cc1ccccc1)Nc1ccnc2cc(Cl)ccc12 [SKM13-2HCl] | 1 | increased parasitemia | 1.0 | 15 | similar | 2 | 366 ± 19.8 | not observed | effectively suppressed parasitemia | decreased liver pigmentation | same size as those of the normal or CQ-treated groups | effectively suppressed parasitemia | complete curative effect | 55200 ± 1100 | 53.1 ± 10 | 850.8 | transparent
